From paper PMC5693607 (Cell chemical biology, 2017) come the findings set out here.

The target of test [1] is T1, HDAC3 (Homo sapiens, UniProt O15379). Format: cell-based. The note with it: MDA-MB-231 cells, inhibitor 2–12 hours; for photomate labeling (engagement) of HDAC3 after inhibitor treatment: then photomate 10 µM. In a few lines:
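MDA-MB-231 cells were grown 2 days in complete medium, then treated with inhibitor. They were then either lysed directly for Western blot or photolabeled: 10 µM probe for 40 min at 37 °C, ± SAHA 200 µM competitor, then 366 nm irradiation at 4 °C. Lysate (35.2 µg) was clicked to an 800 nm IRDye azide and separated on gel. HDAC3 was co-stained by antibody and imaged at 700/800 nm.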

Test [2] has as its target T1, HDAC3. Description: Treatment followed by in situ photolabeling and Western blot, MCF-7 cells. Type of test: cell-based. In a few lines: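 MCF-7 cells received TNF-α or vehicle, then photomate 10 µM (± SAHA 200 µM) for 40 min at 37 °C. They were irradiated at 366 nm (35 J/cm2) at 4 °C. Lysate (35.2 µg) was clicked to azide 800CW IRDye (90 min rt), gel-separated and fluorescence-imaged. HDAC3 and phospho-HDAC3 were detected by Western blot with IRDye secondaries.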
Target sequence in this assay (O15379 whole entry): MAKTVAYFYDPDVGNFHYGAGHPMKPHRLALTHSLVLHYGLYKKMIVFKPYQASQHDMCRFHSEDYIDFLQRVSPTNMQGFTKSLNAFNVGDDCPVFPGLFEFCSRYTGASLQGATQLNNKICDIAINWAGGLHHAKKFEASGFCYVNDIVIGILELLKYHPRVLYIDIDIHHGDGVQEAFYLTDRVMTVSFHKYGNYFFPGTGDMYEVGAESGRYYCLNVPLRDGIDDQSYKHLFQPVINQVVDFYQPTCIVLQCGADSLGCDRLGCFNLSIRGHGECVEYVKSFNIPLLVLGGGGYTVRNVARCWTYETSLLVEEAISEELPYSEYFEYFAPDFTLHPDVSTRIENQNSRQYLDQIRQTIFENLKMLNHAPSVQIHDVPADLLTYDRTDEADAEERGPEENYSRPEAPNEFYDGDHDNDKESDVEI
Target sequence in this assay (O75376 whole entry partner): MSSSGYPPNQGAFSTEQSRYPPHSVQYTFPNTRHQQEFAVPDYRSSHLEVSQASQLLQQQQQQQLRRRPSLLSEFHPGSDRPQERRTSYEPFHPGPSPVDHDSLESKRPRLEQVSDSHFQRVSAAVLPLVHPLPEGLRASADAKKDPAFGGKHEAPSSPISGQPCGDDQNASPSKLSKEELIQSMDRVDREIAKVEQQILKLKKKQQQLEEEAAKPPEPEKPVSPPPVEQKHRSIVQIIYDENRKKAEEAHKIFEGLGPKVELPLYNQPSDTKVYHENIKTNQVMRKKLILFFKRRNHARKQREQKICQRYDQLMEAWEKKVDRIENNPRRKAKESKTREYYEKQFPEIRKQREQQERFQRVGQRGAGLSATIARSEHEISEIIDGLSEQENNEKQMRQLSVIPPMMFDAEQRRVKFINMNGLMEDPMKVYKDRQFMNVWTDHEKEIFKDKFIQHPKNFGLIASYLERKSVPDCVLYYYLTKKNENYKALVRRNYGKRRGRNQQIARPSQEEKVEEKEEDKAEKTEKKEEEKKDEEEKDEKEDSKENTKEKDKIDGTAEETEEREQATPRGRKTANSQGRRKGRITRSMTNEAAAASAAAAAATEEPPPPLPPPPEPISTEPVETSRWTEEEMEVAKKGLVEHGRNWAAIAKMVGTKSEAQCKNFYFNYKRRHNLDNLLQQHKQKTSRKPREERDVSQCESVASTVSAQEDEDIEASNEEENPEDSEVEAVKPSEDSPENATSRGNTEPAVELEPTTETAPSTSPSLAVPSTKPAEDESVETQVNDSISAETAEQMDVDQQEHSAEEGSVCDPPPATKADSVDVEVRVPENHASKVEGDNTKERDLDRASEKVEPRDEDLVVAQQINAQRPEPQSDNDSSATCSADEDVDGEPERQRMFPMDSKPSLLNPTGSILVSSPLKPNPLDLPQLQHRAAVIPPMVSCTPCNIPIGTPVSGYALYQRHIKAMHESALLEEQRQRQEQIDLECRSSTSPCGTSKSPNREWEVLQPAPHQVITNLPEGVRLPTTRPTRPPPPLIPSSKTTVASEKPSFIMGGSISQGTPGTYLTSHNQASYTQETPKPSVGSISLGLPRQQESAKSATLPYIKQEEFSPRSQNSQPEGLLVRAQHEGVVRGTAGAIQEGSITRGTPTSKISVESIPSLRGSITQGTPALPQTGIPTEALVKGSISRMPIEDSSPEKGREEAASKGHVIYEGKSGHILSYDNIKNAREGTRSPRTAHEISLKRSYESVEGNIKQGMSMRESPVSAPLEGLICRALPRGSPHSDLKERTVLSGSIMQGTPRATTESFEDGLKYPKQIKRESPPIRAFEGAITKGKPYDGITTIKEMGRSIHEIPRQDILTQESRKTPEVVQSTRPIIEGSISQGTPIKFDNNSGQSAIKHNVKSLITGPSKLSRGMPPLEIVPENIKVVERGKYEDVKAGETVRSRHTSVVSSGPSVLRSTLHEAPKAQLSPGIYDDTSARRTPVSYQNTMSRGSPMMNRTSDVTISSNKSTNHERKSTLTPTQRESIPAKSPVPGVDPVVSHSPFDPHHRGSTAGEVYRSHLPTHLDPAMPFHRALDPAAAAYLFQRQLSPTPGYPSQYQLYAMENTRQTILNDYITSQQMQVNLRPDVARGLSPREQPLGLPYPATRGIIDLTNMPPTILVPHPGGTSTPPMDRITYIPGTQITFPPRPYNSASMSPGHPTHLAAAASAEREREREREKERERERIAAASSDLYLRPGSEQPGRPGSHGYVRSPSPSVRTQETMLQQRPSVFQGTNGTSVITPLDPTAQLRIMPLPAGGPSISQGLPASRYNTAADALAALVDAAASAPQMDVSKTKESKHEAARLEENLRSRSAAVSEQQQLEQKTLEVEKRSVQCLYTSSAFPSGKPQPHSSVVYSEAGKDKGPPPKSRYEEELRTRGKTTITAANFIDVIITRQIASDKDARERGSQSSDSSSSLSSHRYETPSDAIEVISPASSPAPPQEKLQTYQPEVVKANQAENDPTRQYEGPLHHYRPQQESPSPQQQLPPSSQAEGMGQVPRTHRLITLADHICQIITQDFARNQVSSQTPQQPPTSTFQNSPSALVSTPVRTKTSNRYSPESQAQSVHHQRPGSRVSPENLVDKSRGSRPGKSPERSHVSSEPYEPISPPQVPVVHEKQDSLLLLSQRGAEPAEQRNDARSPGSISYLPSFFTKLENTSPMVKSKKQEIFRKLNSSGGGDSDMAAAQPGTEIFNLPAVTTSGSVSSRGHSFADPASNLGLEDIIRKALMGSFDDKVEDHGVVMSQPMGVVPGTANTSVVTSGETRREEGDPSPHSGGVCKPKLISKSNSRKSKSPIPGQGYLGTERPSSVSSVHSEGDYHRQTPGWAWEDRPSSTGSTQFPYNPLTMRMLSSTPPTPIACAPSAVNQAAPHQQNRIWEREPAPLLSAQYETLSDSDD
Target sequence in this assay (O60907 whole entry partner): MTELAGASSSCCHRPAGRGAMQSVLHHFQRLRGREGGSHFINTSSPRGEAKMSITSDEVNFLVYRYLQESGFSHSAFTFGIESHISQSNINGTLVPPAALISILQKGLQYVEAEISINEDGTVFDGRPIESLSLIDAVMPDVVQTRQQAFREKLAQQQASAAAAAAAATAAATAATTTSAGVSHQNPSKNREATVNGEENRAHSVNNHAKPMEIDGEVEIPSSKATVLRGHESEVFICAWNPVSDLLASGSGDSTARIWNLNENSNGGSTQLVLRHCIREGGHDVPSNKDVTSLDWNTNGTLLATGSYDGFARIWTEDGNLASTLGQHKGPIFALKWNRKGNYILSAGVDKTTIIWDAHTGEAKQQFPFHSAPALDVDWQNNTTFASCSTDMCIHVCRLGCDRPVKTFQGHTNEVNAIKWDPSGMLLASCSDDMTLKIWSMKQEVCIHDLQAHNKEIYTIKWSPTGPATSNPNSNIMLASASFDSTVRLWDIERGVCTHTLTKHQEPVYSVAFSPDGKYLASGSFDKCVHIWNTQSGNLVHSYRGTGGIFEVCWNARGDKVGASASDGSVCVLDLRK
Target sequence in this assay (Q13227 whole entry partner): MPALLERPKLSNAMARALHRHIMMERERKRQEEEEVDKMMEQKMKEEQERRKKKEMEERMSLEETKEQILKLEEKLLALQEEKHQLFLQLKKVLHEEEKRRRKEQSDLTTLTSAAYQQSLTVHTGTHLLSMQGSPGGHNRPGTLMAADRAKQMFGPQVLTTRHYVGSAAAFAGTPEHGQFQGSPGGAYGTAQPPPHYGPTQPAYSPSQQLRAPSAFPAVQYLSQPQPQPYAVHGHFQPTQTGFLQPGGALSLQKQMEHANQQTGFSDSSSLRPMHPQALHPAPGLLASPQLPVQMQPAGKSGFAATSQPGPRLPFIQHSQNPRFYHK
On the technique in general: Immunoblotting shows a protein as a band on a membrane.

Test [3] relates to recombinant class I and II HDACs. Description: Photolabeling of recombinant proteins, gel based visualization. Type of test: binding.
The next test concerns the target T2, recombinant HDAC8 (Homo sapiens, UniProt Q9BY41).
T2 sequence (Q9BY41 1-377): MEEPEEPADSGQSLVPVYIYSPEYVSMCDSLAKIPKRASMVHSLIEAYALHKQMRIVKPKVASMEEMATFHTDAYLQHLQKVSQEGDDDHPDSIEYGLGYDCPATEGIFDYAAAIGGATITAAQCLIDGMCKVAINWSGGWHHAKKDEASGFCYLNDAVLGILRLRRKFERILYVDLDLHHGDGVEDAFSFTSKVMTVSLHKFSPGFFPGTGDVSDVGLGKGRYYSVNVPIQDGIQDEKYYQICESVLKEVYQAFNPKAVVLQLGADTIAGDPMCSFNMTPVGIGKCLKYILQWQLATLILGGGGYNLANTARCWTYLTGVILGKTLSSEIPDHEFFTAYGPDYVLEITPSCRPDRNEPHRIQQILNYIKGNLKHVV
Description: Fluorogenic enzymatic assay, recombinant HDAC8. Type of test: biochemical. The procedure, abridged:
(§1)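 Deacetylase activity of recombinant human class I HDAC isoforms was measured with a fluorogenic assay following previously published procedures. Inhibition is reported as log IC50, as the average ± s.e. of n=3.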

In test [4] the test system is class I and II HDACs. Type of test: cell-based, Human. Particulars: seven breast cancer cell lines, photomate 10 µM. The procedure, abridged:
(§2)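 Cells at 90% confluence were pretreated with SAHA (200 µM) or DMSO, then given photomate 10 µM for 40 min at 37 °C. They were cooled to 4 °C and irradiated at 366 nm (35 J/cm2). Lysate (1 mg) was clicked to azide-biotin (1.5× probe; TCEP, TBTA, CuSO4; 90 min rt), then enriched on streptavidin beads and in-gel digested. Proteins reduced ≥50% by SAHA were scored.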

Test [5] deals with T3, class I and II HDACs (Homo sapiens, UniProt O15379). Type of test: cell-based. Particulars: P<.0001. In a few lines:
as §2

Another test relates to TNBC cells. Kind of test: Efficacy in breast cancer cells. Format: cell-based, Human. The note with it: Figure S2B.
A further test has as its target recombinant HDAC2 (Homo sapiens, UniProt Q92769). Kind of test: Fluorogenic enzymatic assay, recombinant HDAC2. Format: biochemical. In a few lines:
as §1

The next test addresses recombinant HDAC4 (Homo sapiens, UniProt P56524). Kind of test: Fluorogenic enzymatic assay, recombinant HDAC4. Format: biochemical.
For another test, the target named is recombinant HDAC1 (Homo sapiens, UniProt Q13547). Description: Fluorogenic enzymatic assay, recombinant HDAC1. Format: biochemical. In a few lines: as §1
The subject of test [6] is class I and II HDACs. Kind of test: In situ photolabeling of MCF-7 cells, enrichment, Western blot and MS/MS. Format: cell-based, Human. The note with it: MCF-7 cells. In a few lines:
(§3)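 MCF-7 cells at 90% confluence were pretreated with SAHA (200 µM) or DMSO, then given 10 µM test compound for 40 min at 37 °C. Cells were cooled to 4 °C, irradiated at 366 nm (35 J/cm2) and lysed in HEPES pH 7.5 buffer. Lysate was click-conjugated to biotin azide (CuSO4/TBTA/TCEP, 90 min, rt), then streptavidin-enriched for Western blot or in-gel tryptic MS/MS. A hit was a protein reduced ≥50% by SAHA and absent in DMSO controls.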

Test [7] deals with T3, class I and II HDACs. The test is described as above. Type of test: cell-based. The note with it: MCF-7 cells and other luminal cell types. The procedure, abridged:
as §3

The target in test [8] is T1, HDAC3. Kind of test: Fluorogenic enzymatic assay, recombinant HDAC3. Type of test: biochemical. The procedure, abridged:
as §1
Target sequence in this assay (O15379 whole entry): as the sequence (O15379 whole entry) above
Target sequence in this assay (Q9Y618 395-489 partner limits assumed): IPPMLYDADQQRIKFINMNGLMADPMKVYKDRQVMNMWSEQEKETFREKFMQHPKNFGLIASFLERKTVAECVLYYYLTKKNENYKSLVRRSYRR

The mark [9] stands for this setting: MCF-7 cells stimulated with TNF-α, compared to TNF-α alone.

A word on the IC50: it is the concentration needed to halve the response being measured.

T3 sequence (O15379 whole entry): as the sequence (O15379 whole entry) above
Sequence of recombinant HDAC4 (P56524 whole entry): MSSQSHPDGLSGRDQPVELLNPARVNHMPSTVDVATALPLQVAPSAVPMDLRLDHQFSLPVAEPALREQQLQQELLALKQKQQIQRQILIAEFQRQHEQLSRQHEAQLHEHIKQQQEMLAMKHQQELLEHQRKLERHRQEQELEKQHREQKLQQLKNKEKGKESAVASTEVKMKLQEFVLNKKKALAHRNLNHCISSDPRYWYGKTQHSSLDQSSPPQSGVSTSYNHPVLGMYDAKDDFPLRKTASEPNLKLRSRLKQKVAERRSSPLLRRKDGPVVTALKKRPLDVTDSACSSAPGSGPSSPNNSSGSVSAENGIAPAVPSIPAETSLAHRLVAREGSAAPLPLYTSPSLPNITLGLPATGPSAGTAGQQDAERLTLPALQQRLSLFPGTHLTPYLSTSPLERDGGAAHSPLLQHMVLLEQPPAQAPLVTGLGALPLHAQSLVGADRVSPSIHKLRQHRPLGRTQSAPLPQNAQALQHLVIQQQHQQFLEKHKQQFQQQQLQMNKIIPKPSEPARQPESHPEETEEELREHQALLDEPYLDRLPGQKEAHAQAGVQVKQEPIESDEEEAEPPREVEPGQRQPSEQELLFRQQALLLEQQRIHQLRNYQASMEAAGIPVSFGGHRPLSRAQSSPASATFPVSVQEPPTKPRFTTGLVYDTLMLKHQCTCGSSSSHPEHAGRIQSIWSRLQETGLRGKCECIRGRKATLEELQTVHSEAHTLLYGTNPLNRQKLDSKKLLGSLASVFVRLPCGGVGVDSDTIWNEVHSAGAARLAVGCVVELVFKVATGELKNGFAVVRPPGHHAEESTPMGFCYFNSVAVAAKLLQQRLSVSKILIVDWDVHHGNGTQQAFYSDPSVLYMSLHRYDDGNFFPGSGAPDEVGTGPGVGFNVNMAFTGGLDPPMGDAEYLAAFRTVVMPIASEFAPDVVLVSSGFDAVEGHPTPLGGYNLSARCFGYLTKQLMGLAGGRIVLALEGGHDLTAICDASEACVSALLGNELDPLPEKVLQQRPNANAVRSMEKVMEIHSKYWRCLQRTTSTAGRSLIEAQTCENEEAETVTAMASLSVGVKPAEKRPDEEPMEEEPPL

For the compound `COc1ccc(CNC(=O)Nc2ncc([N+](=O)[O-])s2)cc1` [AR-A014418], on HDAC3 [1], the “HDAC3 phosphorylation after inhibitor treatment” value is listed as “did not affect” and the “photomate labeling (engagement) of HDAC3 after inhibitor treatment” value (from here on “photomate labeling … after inhibitor treatment”) was “did not affect”.
`CCOc1nc(NC(=O)Cc2cc(OC)ccc2OC)cc(N)c1C#N` [TCS 6o]: at HDAC3 [2] (setting [9]), the “HDAC3 phosphorylation, JNK inhibitor pretreatment then TNF-α” value was “decrease in HDAC3 labeling and phosphorylation”; the “photomate labeling of HDAC3, JNK inhibitor pretreatment then TNF-α” value was “decrease in HDAC3 labeling and phosphorylation”. Moreover, on HDAC3 [1], the “HDAC3 phosphorylation after inhibitor treatment” value is reported as “decreased” and the “photomate labeling … after inhibitor treatment” value is recorded as “decreased”.
Consider `O=c1cc(N2CCOCC2)oc2c(-c3ccccc3)cccc12` [LY294002], for which, at HDAC3 [1], the “HDAC3 phosphorylation after inhibitor treatment” value is reported as “Neither of the compounds induced any change” and the “photomate labeling … after inhibitor treatment” value was “Neither of the compounds induced any change”.
For EGF: MAPK stimulating growth factor, in the test with HDAC3 [2] (MCF-7 cells), the “photomate labeling of HDAC3 after treatment” value was “had no effect”.
Regarding `O=C(CCCCCCC(=O)Nc1ccccc1)NO` [SAHA, suberoyl anilide hydroxamic acid], the “photomate labeling of HDAC isoforms upon co-incubation with competitor” value in test [3] (SAHA 200 µM, photomate 10 µM) is recorded as “Labeling of all HDAC isoforms was lost”.
Take `O=C(c1ccc(Nc2nccc(-c3cc4ccccc4s3)n2)cc1)N1CCC(N2CCCC2)CC1` [IKK-16]: the “photomate labeling … after inhibitor treatment” value on HDAC3 [1] is given as “no change”.
As for IGF-1: MAPK stimulating growth factor, in the test with HDAC3 [2] (MCF-7 cells), the “photomate labeling of HDAC3 after treatment” value is listed as “had no effect”.
Consider `Oc1ccc(-c2nc(-c3ccncc3)c(-c3ccc(F)cc3)[nH]2)cc1` [SB202190], for which the “photomate labeling … after inhibitor treatment” value on HDAC3 [1] is given as “increased labeling”.
Consider `CC/C(=C(\c1ccccc1)c1ccc(OCCN(C)C)cc1)c1ccccc1` [tamoxifen], for which, at HDAC3 [2] (MCF-7 cells), the “HDAC3 phosphorylation after treatment” value was “no increase” and the “photomate labeling of HDAC3 after treatment” value was “no increase”.
On to `Brc1c(Br)c(Br)c2n[nH]nc2c1Br` [TBB], for which, at HDAC3 [1], the “HDAC3 phosphorylation after inhibitor treatment” value is “Neither of the compounds induced any change” and the “photomate labeling … after inhibitor treatment” value is “Neither of the compounds induced any change”.
Turning to `Oc1c2ccccc2c2c3c(cccc13)N=N2` [SP600125], on HDAC3 [1], the “HDAC3 phosphorylation after inhibitor treatment” value is given as “complete loss of HDAC3 phosphorylation” and the “photomate labeling … after inhibitor treatment” value is reported as “abolished the labeling of HDAC3”.
With `C#CCN(CCCCCC(=O)NO)Cc1c(F)c(F)c(N=[N+]=[N-])c(F)c1F` [photomate, 6-((4-Azido-2,3,5,6-tetrafluorobenzyl)(prop-2-yn-1-yl)amino)-N-hydroxyhexanamide], the “relative potency or affinity based on inhibition or labeling (isoform selectivity)” value in test [3] (recombinant HDAC1, 2, 3, 8 and 4) was “nonselective for HDAC1, 2 and 3 but shows decreased potency and affinity with respect to HDAC8 and the class II HDAC4”. Further, the half-maximal inhibitory concentration (IC50) on recombinant HDAC8 was 2270 nM; on recombinant HDAC2, 132 nM; at recombinant HDAC4 it was 20100 nM; at recombinant HDAC1, 417 nM; on HDAC3 [8], 109 nM. In addition, in the test with class I and II HDACs [4], the “HDAC isoforms enriched across cell lines” value is “ubiquitously targeted and enriched HDAC1, 2 and 9 from every cell line”. Also, the “HDAC3 enriched from TNBC cell lines in comparison to luminal subtypes” value at class I and II HDACs [5] is recorded as “increased amounts of HDAC3 were enriched from TNBC cell lines”. The “efficacy in TNBC cells” value in the test on TNBC cells is listed as “increased efficacy in TNBC cells”. In the test with class I and II HDACs [6], the “HDAC targets identified by MS/MS and Western blot” value was “HDAC1 and 2 were the only HDAC targets”. Moreover, on class I and II HDACs [7], the “engagement of HDAC3 in cells” value is “could not be detected”.
For the compound TNF-α, at HDAC3 [2] (MCF-7 cells), the “photomate labeling of HDAC3 after treatment” value is given as “induces specific labeling of HDAC3”.
